Measurements taken from ChEMBL document CHEMBL1154219, “New Ras CAAX mimetics: design, synthesis, antiproliferative activity, and RAS prenylation inhibition” (Bioorg Med Chem Lett, 2009).
Active and inactive are the calls of the source. The calls are words filed in the database; no cut-off is given here.

Experiments:
[1] = Antiproliferative activity against HSMC after 72 hrs; assay type: functional; conditions: Homo sapiens
Procedure, shortened: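 Human aortic SMCs seeded at 8 × 10⁴ cells per 35 mm dish in DMEM with 10% FCS. After 24 h, switched to 0.4% FCS for 72 h to arrest growth. Then refed with 10% FCS with or without compound (DMSO, final ≤0.5%) for 72 h at 37 °C. Cells trypsinized and counted by Coulter counter. IC50 obtained by linear regression of log concentration versus logit.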

Homo sapiens [2] = species on record: Homo sapiens; experiment: Inhibition of Ras protein protein prenylation in HSMC assessed as unprenylated Ras accumulation at 75 uM after 72 hrs by Western blot analysis
Procedure, shortened: (§1)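 Human aortic SMCs seeded at 4 × 10⁵ cells per 60 mm dish. Growth-arrested in 0.4% FCS for 72 h, then exposed to compound in 10% FCS for 72 h at 37 °C (DMSO ≤0.5%). Cells lysed on ice in Tris pH 7.5/NaCl/NP-40 buffer with protease inhibitors; lysates cleared, protein measured by BCA. SDS-PAGE under reducing conditions, anti-Ras immunoblot, ECL detection. Unprenylated Ras seen as the slower-migrating band.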

Homo sapiens [3] = species on record: Homo sapiens; experiment: Inhibition of Ras protein protein prenylation in HSMC assessed as unprenylated Ras accumulation at 50 uM after 72 hrs by Western blot analysis; procedure, shortened: as §1
Homo sapiens [4] = species on record: Homo sapiens; experiment: Inhibition of Ras protein protein prenylation in HSMC assessed as unprenylated Ras accumulation at 25 uM after 72 hrs by Western blot analysis; procedure, shortened: as §1
[5] = Inhibition of Ras protein protein prenylation in HSMC assessed as unprenylated Ras accumulation after 72 hrs by Western blot analysis; parameters: species or system Homo sapiens; procedure, shortened: as §1
Homo sapiens [6] = species on record: Homo sapiens; experiment: Inhibition of Ras protein protein prenylation in HSMC assessed as unprenylated Ras accumulation at 10 uM after 72 hrs by Western blot analysis; procedure, shortened: as §1

inhibition (Homo sapiens [3]) | SMILES | IC50 [1] | other results
– | COC(=O)[C@H](CC(C)C)NC(=O)c1ccc(C(=O)NC[C@H]2COc3ccccc3O2)cc1-c1ccccc1OC | 185 µM | –
inactive | COC(=O)CNC(=O)c1ccc(OC[C@H]2COc3ccccc3O2)cc1-c1ccccc1OC | 71 µM | inhibition (Homo sapiens [2]): inactive
– | COC(=O)CNC(=O)c1ccc(C(=O)NC[C@@H]2COc3ccccc3O2)cc1-c1ccccc1OC | 76 µM | –
inactive | COC(=O)[C@H](CC(C)C)NC(=O)c1ccc(OC[C@@H]2COc3ccccc3O2)cc1-c1ccccc1C | 5.2 µM | inhibition (Homo sapiens [4]): inactive
– | COC(=O)[C@H](CCSC)NC(=O)c1ccc(OC[C@H]2COc3ccccc3O2)cc1-c1ccccc1C | 6.6 µM | IC50 [5]: 2.8 µM
inactive | COC(=O)[C@H](CC(C)C)NC(=O)c1ccc(OC[C@H]2COc3ccccc3O2)cc1-c1ccccc1OC | 32 µM | inhibition (Homo sapiens [4]): inactive
– | COC(=O)[C@H](CCSC)NC(=O)c1ccc(C(=O)NC[C@@H]2COc3ccccc3O2)cc1-c1ccccc1OC | 647 µM | –
inactive | COC(=O)CNC(=O)c1ccc(OC[C@@H]2COc3ccccc3O2)cc1-c1ccccc1C | 0.7 µM | inhibition (Homo sapiens [4]): inactive
– | COC(=O)CNC(=O)c1ccc(C(=O)NC[C@H]2COc3ccccc3O2)cc1-c1ccccc1C | 113 µM | –
– | COC(=O)[C@H](CCSC)NC(=O)c1ccc(C(=O)NC[C@H]2COc3ccccc3O2)cc1-c1ccccc1C | 87 µM | –
– | COC(=O)[C@H](CCSC)NC(=O)c1ccc(OC[C@H]2COc3ccccc3O2)cc1-c1ccccc1OC | 230 µM | –
35% | COC(=O)CNC(=O)c1ccc(OC[C@H]2COc3ccccc3O2)cc1-c1ccccc1C | 27 µM | –
– | COC(=O)[C@H](CCSC)NC(=O)c1ccc(C(=O)NC[C@@H]2COc3ccccc3O2)cc1-c1ccccc1C | 533 µM | –
inactive | COC(=O)CNC(=O)c1ccc(OC[C@@H]2COc3ccccc3O2)cc1-c1ccccc1OC | 35 µM | inhibition (Homo sapiens [2]): inactive
inactive | COC(=O)[C@H](CC(C)C)NC(=O)c1ccc(OC[C@H]2COc3ccccc3O2)cc1-c1ccccc1C | 3 µM | inhibition (Homo sapiens [6]): inactive
– | COC(=O)[C@H](CC(C)C)NC(=O)c1ccc(C(=O)NC[C@@H]2COc3ccccc3O2)cc1-c1ccccc1C | 88 µM | –
– | COC(=O)CNC(=O)c1ccc(C(=O)NC[C@@H]2COc3ccccc3O2)cc1-c1ccccc1C | 89 µM | –
– | COC(=O)CNC(=O)c1ccc(C(=O)NC[C@H]2COc3ccccc3O2)cc1-c1ccccc1OC | 122 µM | –
– | COC(=O)[C@H](CC(C)C)NC(=O)c1ccc(C(=O)NC[C@H]2COc3ccccc3O2)cc1-c1ccccc1C | 103 µM | –
– | COC(=O)[C@H](CCSC)NC(=O)c1ccc(OC[C@@H]2COc3ccccc3O2)cc1-c1ccccc1OC | 204 µM | –
– | COC(=O)[C@H](CCSC)NC(=O)c1ccc(C(=O)NC[C@H]2COc3ccccc3O2)cc1-c1ccccc1OC | 252 µM | –
– | COC(=O)[C@H](CCSC)NC(=O)c1ccc(OC[C@@H]2COc3ccccc3O2)cc1-c1ccccc1C | 193 µM | –
inactive | COC(=O)[C@H](CC(C)C)NC(=O)c1ccc(OC[C@@H]2COc3ccccc3O2)cc1-c1ccccc1OC | 17 µM | inhibition (Homo sapiens [6]): inactive
– | COC(=O)[C@H](CC(C)C)NC(=O)c1ccc(C(=O)NC[C@@H]2COc3ccccc3O2)cc1-c1ccccc1OC | 469 µM | –
